# From PubChem
# SR-BI DiI-HDL act – enhances SR-BI lipid uptake from DiI-HDL. activation, % at 12.5 µM. CHO ldlA[mSR-BI] cells, DiI-HDL uptake fluorescence, 3 h; 100 = double the neutral-control signal. actives 0.096% (n = 320,000);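 active = mean replicate activation of at least 60% and every replicate at or above 60%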;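 also: 0% = median plate neutral-control signal and 100% = twice that signal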
#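 material = CHO ldlA[mSR-BI] cells | medium = Ham's F12 with 0.5% BSA, HEPES 25 mM, pH 7.4 | reagent = fluorescent DiI-HDL, 10 µg/mL final | compound dosing = single-point compound dose | incubation = 3 h, 37 °C | measured by = bottom-read fluorescence, 550/595 nm | measure = HDL uptake via cellular fluorescence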
# ABCB6 inh 2 – human ABCB6 transporter inhibition; K562-ABCB6 porphyrin accumulation, flow cytometry, 1 h; stronger effect = lower value; fluorescence ratio to DMSO, % at 10 µM; Q9NP58; AID 602162; actives 0.19% (n = 360,000);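 active = fluorescence ratio to DMSO below 75%, the collection mean minus 3 SD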;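 also: signal is porphyrin accumulated inside mitochondria; 100% equals median channel fluorescence of DMSO control wells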
# AHR act – activators of human aryl hydrocarbon receptor | AID 2796 | actives 2.5% (n = 320,000) | AHR-responsive luciferase reporter cells, luminescence | activation, % at 5 µM | P35869; in the data active = activation above about 47%;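 also: 0% = vehicle wells and 100% = reference agonist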
# HIF act – HIF pathway transcriptional activation; U2OS HRE-luciferase reporter, luminescence; normalized: DMSO 0%, desferrioxamine 100%; activation, % at 7.5 µM (by protocol); actives 0.32% (n = 300,000);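 active = mean activation of at least 10% of the iron chelator positive control signal, with at least half of replicates also reaching 10%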
# SR-BI HDL uptake – blocks mouse SR-BI lipid uptake from DiI-HDL. inhibition, % at 12.5 µM. actives 0.96% (n = 320,000). Q61009. ldlA[mSR-BI] CHO cells, DiI-HDL uptake fluorescence, 3 h;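 active = mean replicate inhibition of at least 70% and a set share of replicates each scoring 70 or more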;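 also: 0% = median of neutral control wells and 100% = median of positive control wells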
# FXN GAA850 act – increases GAA850 frataxin promoter reporter activity; AID 540364; HEK293 lucGAA850 FXN promoter luciferase reporter, 24 h; percent of 10 µM SAHA response; actives 0.56% (n = 360,000); activation, % at 6 µM;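 active = activation above the average of all compounds screened plus 3 SD, cutoff fixed separately per campaign, cut at about 7.5% in these data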;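 also: 0% = DMSO wells and 100% = 10 µM SAHA wells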
# Numbers without * were called inactive; · = no result given. Only some compounds are listed: those with a hit (about 3.9% of all), similar ones and a draw of the others.
SMILES,SR-BI DiI-HDL act,ABCB6 inh 2,AHR act,HIF act,SR-BI HDL uptake,FXN GAA850 act
CC(C)c1nnc(SCC(=O)Nc2ccc3c(c2)OCO3)n1C,-14,90,14,0,14,0
CCCCc1nnc(NC(=O)c2ccc3[nH]c(=O)c(=O)[nH]c3c2)s1,-6,104,0,197*,6,5
COC(=O)N/N=C/c1ccc(-c2cc(Cl)cc(Cl)c2)o1,19,98,-12,0,-19,1
COc1cccc(C(=O)Nc2ccc(C(F)(F)F)n(C)c2=O)c1,-4,107,56*,2,4,2
Cc1ccc(C)c(NC(=O)c2c(Cl)nc3ccccn23)c1,-7,102,-6,0,7,1
OCCNc1nc(Nc2ccc(Cl)cc2)nc(N2CCCC2)n1,-16,97,14,1,16,1
CC(=O)Nc1ccc(C(=O)N/N=C/c2ccncc2)cc1,0,91,0,0,0,2
N#CC1C(C#N)N2CCCN2C1c1ccc(Cl)cc1 (configuration not stated),-15,92,48*,-1,15,2
Cc1ccc(-c2ccc(/C=C3\SC(N4CCOCC4)=NC3=O)o2)cc1,-23,110,54*,0,23,4
CCCC(=O)Oc1c(S(=O)(=O)c2ccc(C)cc2)c(C)nn1C(C)(C)C,-33,96,-2,0,33,1
CCOC(=O)c1cnn(-c2cc(C)c3ccccc3n2)c1N,4,81,53*,0,-4,2
Oc1ccc(C[C@H]2CNC(=S)N2CC2CCCN2C[C@H](Cc2ccc(O)cc2)N2C[C@H](Cc3ccccc3)N(CC3CCCCC3)C2=S)cc1 (some centres not stated),·,99,·,·,·,0
C/C(=N/NC(N)=S)c1cc2ccc(O)cc2oc1=O,-84,109,6,0,84*,0
COc1ccccc1C(CNc1ncccc1[N+](=O)[O-])N(C)C (configuration not stated),25,101,1,-1,-25,0
CCOC(=O)c1cc(S(=O)(=O)N2CC(C)CC(C)C2)cn1C (configuration not stated),4,92,0,0,-4,-1
Cc1nc(SCC(=O)Nc2nccs2)c(C#N)c(C)c1C,-5,99,64*,·,5,-5
O=C(/C=C/c1c[nH]c2ccccc12)c1cccc2ccccc12,-21,103,68*,2,52,0
COc1ccccc1Nc1ccc(N)cc1,-84,116,2,-1,84*,2
O=S(=O)(c1ccccc1)N1CCN(Cc2ccccc2)CC1,-2,93,7,-1,2,1
Brc1ccc(-c2nc(-c3ccncc3)no2)o1,7,78,16,2,-7,3
CCOC(=O)c1cnc2ccc(Cl)cc2c1NCCN(C)C,42,97,6,0,-42,4
CC(/C=N/Nc1ncc(C)c(=O)[nH]1)=C\c1ccccc1,12,77,61*,1,-12,3
Cc1[nH]c(C)c(S(=O)(=O)N2CCN(c3cccc(Cl)c3)CC2)c1C(=O)N1CCCC1,23,111,50*,1,-23,1
COC(=O)CSc1nnc(-c2cccs2)n1-c1ccc(Cl)cc1,20,98,5,1,-20,4
COc1cc(NC(=S)NCCCN2CCOCC2)cc(OC)c1,-5,62*,-2,0,5,2
SMILES,SR-BI DiI-HDL act,ABCB6 inh 2,AHR act,HIF act,SR-BI HDL uptake,FXN GAA850 act
O=C(NNC(=O)c1cc2cc3ccccc3nc2s1)c1cccc(C(F)(F)F)c1,-7,99,48*,0,7,-1
COc1ccc(Cl)cc1N(C(C)=O)c1nc(C)cc(C)c1C#N,9,101,54*,-1,-9,1
O=C(N/N=C/c1ccc[nH]1)c1sc2ccccc2c1Cl,-75,105,27,1,75*,3
O=C(Cc1ccc([N+](=O)[O-])cc1)N1N=C(c2ccncc2)CC1(O)C(F)(F)F (configuration not stated),12,94,5,-1,-12,0
Cc1c(OC(C)C(=O)N2C[C@H]3C[C@@H](C2)c2cccc(=O)n2C3)ccc2c3c(c(=O)oc12)CCC3 (some centres not stated),1,94,-1,0,-1,1
CC(=O)N(O)CCCCCNC(=O)CCC(=O)N(O)CCCCCNC(=O)CCC(=O)N(O)CCCCCN,20,108,2,19*,-20,0
Cc1ccc(C)c(Nc2nc(-c3ccncc3)nc3ccccc23)c1,-48,92,68*,1,48,1
COc1cc(/C=N/Nc2ccc(S(N)(=O)=O)cc2[N+](=O)[O-])cc(OC)c1O,·,92,3,0,·,-2
C(=NN=Cc1c[nH]c2ccccc12)c1c[nH]c2ccccc12,·,96,·,·,·,1
Cc1ccc(S(=O)(=O)N2CCN(Cc3nc4sc(C)c(C)c4c(=O)[nH]3)CC2)cc1,-11,103,-1,0,11,0
Oc1ccccc1-c1nnc(-c2ccc(C(F)(F)F)cc2)o1,12,90,52*,-18,-12,2
CCN(CC)CCn1c2c(c(SCC(=O)NCc3ccccc3)nc1=O)CCCC2,7,100,5,0,-7,-2
CCOC(=O)c1c(Nc2ccccc2)sc(/C=C2\C=Nc3ccccc32)c1O,-67,96,-5,0,67,3
Cc1nn(-c2ccccc2)c(N2CCCC2)c1/C=N/NC(=O)c1cc(-c2ccccc2)nc2ccccc12,-88,102,7,0,88*,-5
COc1nc(N/N=C/c2ccc(-c3ccccc3[N+](=O)[O-])o2)nc(N2CCOCC2)n1,-36,100,50*,2,36,4
O=C(CCSc1nnc2scc(-c3ccccc3)n12)NCc1ccc2c(c1)OCO2,6,95,2,0,-6,2
Cc1cccc2cc(/C=N/NC(=O)c3ccccc3O)c(Cl)nc12,10,97,8,1,-10,1
CCOc1cc([N+](=O)[O-])cc(/C=N/NC(=O)c2c(-c3ccccc3)noc2C)c1O,-72,95,2,-1,72*,2
Cc1cc(NS(=O)(=O)c2cccc([N+](=O)[O-])c2)no1,12,101,-1,0,-12,0
COc1ccccc1NC(=O)c1cc(Cl)ccc1NC(=O)c1ccco1,-58,92,63*,-7,58,0
Cc1ccc2c(c1)c1c3n2CCN(CCC#N)C3CCC1 (configuration not stated),·,96,·,·,·,-1
CN(C)S(=O)(=O)c1cccc(NC(=O)/C=C/c2ccc(S(=O)(=O)N3CCOCC3)cc2)c1,-52,93,0,·,52,-2
